Results published in publication PMC7509213 (iScience, 2020).
pIC50: −log10 of the molar value. Like-named read-outs stand apart in the source and are kept apart here.

Legend:
RPB1 subunit of RNAPII [1] = assay: RPB1 degradation in PC3 cells under hypoxia; assay type: cell-based, human; settings: PC3, 10 μM, 1% O2
PC3 cells = assay: PC3 proliferation under hypoxia or normoxia; assay type: cell-based, human; settings: for pIC50: Homo sapiens, PC-3, 48 h
How it was run: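 PC3 cells seeded at 5,000/well and held at 1% O2 in a humidified chamber at 37°C for 48 h (normoxia 20% O2) before 48 h exposure to test compound. A 1 μCi [3H]-thymidine pulse per well was given for 6 h, then cells were harvested onto glass-fibre filters for scintillation counting. Proliferation is relative to DMSO, mean ± SEM, n = 3, and IC50 values were derived from these curves.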

XPB = biological target: T1, XPB (Homo sapiens, UniProt P19447); assay: XPB degradation in cells; assay type: cell-based; settings: 10 μM, western blot
T1 sequence (P19447 1-782): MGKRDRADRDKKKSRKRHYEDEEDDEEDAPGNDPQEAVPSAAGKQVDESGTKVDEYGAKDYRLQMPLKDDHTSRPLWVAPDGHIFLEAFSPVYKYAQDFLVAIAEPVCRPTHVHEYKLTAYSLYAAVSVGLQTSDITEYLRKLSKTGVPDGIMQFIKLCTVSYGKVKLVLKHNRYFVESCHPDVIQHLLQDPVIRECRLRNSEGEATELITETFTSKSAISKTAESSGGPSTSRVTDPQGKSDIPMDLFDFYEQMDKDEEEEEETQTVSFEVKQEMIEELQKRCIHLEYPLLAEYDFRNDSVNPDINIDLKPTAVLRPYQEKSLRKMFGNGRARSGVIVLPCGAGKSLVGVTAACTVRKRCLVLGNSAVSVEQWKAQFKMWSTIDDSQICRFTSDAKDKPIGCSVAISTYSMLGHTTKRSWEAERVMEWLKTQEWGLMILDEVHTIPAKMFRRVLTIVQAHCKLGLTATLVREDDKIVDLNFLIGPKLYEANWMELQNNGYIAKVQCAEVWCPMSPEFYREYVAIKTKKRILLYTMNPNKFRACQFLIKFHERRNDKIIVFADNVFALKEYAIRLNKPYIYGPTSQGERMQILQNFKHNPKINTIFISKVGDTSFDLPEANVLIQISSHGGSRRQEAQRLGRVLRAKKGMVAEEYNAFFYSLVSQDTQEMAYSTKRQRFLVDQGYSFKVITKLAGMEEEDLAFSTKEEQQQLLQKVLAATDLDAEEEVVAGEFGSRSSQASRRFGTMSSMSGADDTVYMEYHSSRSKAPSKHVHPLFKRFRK

RPB1 subunit of RNAPII [2] = assay: RPB1 degradation in HeLa cells; assay type: cell-based, human
[3] = lethal case dosed with 18 mg/m^2 F60008; ref Kitzen et al., 2009; cited from earlier work
TFIIH = TFIIH (Homo sapiens, UniProt P19447); assay: DNA-dependent ATPase activity assay of purified TFIIH; assay type: biochemical; settings: 200 nM
How it was run: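 Purified TFIIH, DNA-dependent ATPase assay. It was started with TFIIH, run for 2 h, and stopped with EDTA. Mixture was spotted on PEI-cellulose TLC and developed in 0.5 M LiCl/1 M HCOOH. Released 32Pi was quantified by phosphorimaging relative to DMSO, mean ± SE, n = 3.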

RPB1 subunit of RNAPII [4] = assay: RPB1 degradation in C342T XPB knock-in cells; assay type: cell-based, human; settings: 1μM

Compound: O=C(Oc1cccc(F)c1OC(=O)c1cccc(O)c1)c1cccc(O)c1 [WZB117, 2-Fluoro-6-(m-hydroxybenzoyloxy) phenyl m-hydroxybenzoate]
- effect on RNAPII degradation triggered by 3 μM G-2 and hypoxia (RPB1 subunit of RNAPII [1]): antagonizes

Compound: COc1cccc2c1C(=O)c1c(O)c3c(c(O)c1C2=O)C[C@@](O)(C(=O)CO)C[C@@H]3O[C@H]1C[C@H](N)[C@H](O)[C@H](C)O1 [doxorubicin]
- potency under hypoxia versus normoxia (PC3 cells; PC3, 1% O2 vs 20% O2): decreased

Compound: CC(=O)S[C@@H]1CC2=CC(=O)CC[C@]2(C)[C@H]2CC[C@@]3(C)[C@@H](CC[C@@]34CCC(=O)O4)[C@H]12 [spironolactone]
- degradation of XPB (XPB): caused degradation of the majority of XPB
- effect on RPB1 degradation induced by G-2 (RPB1 subunit of RNAPII [2]; 10 μM SP combined with 1 μM G-2): rescued RPB1 from degradation
- stability of RPB1 (RPB1 subunit of RNAPII [2]; HeLa, 10 μM): no effect

Compound: CC(C)[C@]12O[C@H]1[C@@H]1O[C@]13[C@]1(O[C@H]1C[C@H]1C4=C(CC[C@@]13C)C(=O)OC4)[C@@H]2O [triptolide, (1S,2S,4S,5S,7R,8R,9S,11S,13S)-8-hydroxy-1-methyl-7-propan-2-yl-3,6,10,16 tetraoxaheptacyclo[11.7.0.0^2,4.0^2,9.0^5,7.0^9,11.0^14,18] icos-14(18)-en-17-one]
- Maximum serum levels [3]: 58.5 ng/mL
- ATPase activity of TFIIH (TFIIH): nearly completely inhibited
- pIC50 (PC3 cells; read-out: IC50, PC3 proliferation under hypoxia): 8.82
- pIC50 (PC3 cells; read-out: IC50, PC3 proliferation under normoxia): 8.35
- fold enhancement of anti-proliferative effect (IC50) during hypoxia (PC3 cells; PC3, hypoxia vs normoxia): three-fold
- effect size during hypoxia (PC3 cells; hypoxic PC3 cells): 0.71

Compound: α-amanitin
- degradation of Rpb1 in C342T XPB isogenic cell line (RPB1 subunit of RNAPII [4]): induced the degradation of Rpb1
